Our source for the Activity and MIC values is ChEMBL document CHEMBL3611989, “Discovery and characterization of aryl isonitriles as a new class of compounds versus methicillin- and vancomycin-resistant Staphylococcus aureus” (Eur J Med Chem, 2015).

The test system of series [1] is J774. The format is cell-based. The note with it: mouse, j774, 2 h, 128 µM.
Series [2] deals with J774. Briefly: Cytotoxicity against mouse J774 cells assessed as reduction in cell viability at 32 uM incubated for 2 hrs by MTS assay. It is filed as cell-based. The note with it: j774, 2 h. A digest of the protocol: (§1)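 Murine J774 macrophages grown in DMEM with 10% FBS at 37 °C, 5% CO2. Compounds were tested in triplicate at 16, 32, 64 and 128 μM for 2 h, with DMSO-matched vehicle controls. MTS reagent was then added and absorbance read at OD490. Viability is given as percent of DMSO-treated cells (mean of triplicate ± standard deviation), compared by paired t-test (P < 0.05).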
A general note: Formazan colour is commonly taken as a measure of viable cells.

Series [3] concerns Staphylococcus aureus. The experiment in a line: Antimicrobial activity against vancomycin-intermediate-resistant Staphylococcus aureus NRS1 assessed as reduction in bacterial growth incubated for 18 to 20 hrs at 37 degC by broth microdilution method. It is filed as functional. A digest of the protocol: (§2)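 Modified CLSI broth microdilution. Bacterial suspension of about 1 × 10^5 CFU/mL in tryptic soy broth. Each agent was added in triplicate to the first row and serially diluted down the plate. Plates were incubated at 37 °C for 18-20 h. MIC was read as the lowest concentration with no visible growth.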

Series [4] relates to Staphylococcus aureus. Briefly: Antimicrobial activity against methicillin-resistant Staphylococcus aureus NRS119 assessed as reduction in bacterial growth incubated for 18 to 20 hrs at 37 degC by broth microdilution method. It is filed as functional. A digest of the protocol:
as §2
(In general: In broth dilution the organism is exposed to a series of concentrations in liquid medium.)

Series [5] concerns Staphylococcus aureus. Briefly: Antimicrobial activity against methicillin-resistant Staphylococcus aureus USA300 assessed as reduction in bacterial growth incubated for 18 to 20 hrs at 37 degC by broth microdilution method. It is filed as functional. The gist of the method: as §2
Series [6] relates to Staphylococcus aureus. Briefly: Antimicrobial activity against vancomycin-resistant Staphylococcus aureus VRS2 assessed as reduction in bacterial growth incubated for 18 to 20 hrs at 37 degC by broth microdilution method. The format is functional. The gist of the method: as §2
Series [7] has as its system Staphylococcus aureus. Briefly: Antimicrobial activity against methicillin-resistant Staphylococcus aureus USA700 assessed as reduction in bacterial growth incubated for 18 to 20 hrs at 37 degC by broth microdilution method. The format is functional. A digest of the protocol:
as §2

The subject of series [8] is J774. Briefly: Cytotoxicity against mouse J774 cells assessed as reduction in cell viability at 64 uM incubated for 2 hrs by MTS assay. The format is cell-based. To be noted: j774, 2 h. The gist of the method:
as §1

For series [9], the system named is Staphylococcus aureus. Briefly: Antimicrobial activity against methicillin-resistant Staphylococcus aureus USA100 assessed as reduction in bacterial growth incubated for 18 to 20 hrs at 37 degC by broth microdilution method. The format is functional. A digest of the protocol:
as §2

Series [10] has as its system Staphylococcus aureus. The experiment in a line: Antimicrobial activity against methicillin-sensitive Staphylococcus aureus NRS72 assessed as reduction in bacterial growth incubated for 18 to 20 hrs at 37 degC by broth microdilution method. It is filed as functional. The gist of the method:
as §2

Series [11] concerns Staphylococcus aureus. Briefly: Antimicrobial activity against methicillin-resistant Staphylococcus aureus USA200 assessed as reduction in bacterial growth incubated for 18 to 20 hrs at 37 degC by broth microdilution method. It is filed as functional. A digest of the protocol:
as §2

Series [12] concerns Staphylococcus aureus. Briefly: Antimicrobial activity against methicillin-resistant Staphylococcus aureus USA500 assessed as reduction in bacterial growth incubated for 18 to 20 hrs at 37 degC by broth microdilution method. It is filed as functional. A digest of the protocol:
as §2

Values after ≈ are worked out from the molar mass of the structure shown.

What is called MIC is the lowest concentration that inhibits growth of the organism. For the molecule `[C-]#[N+]c1ccccc1/C=C(\CC)c1ccc(OC)cc1`, the Activity entry with J774 [1] is “Toxic”; with J774 [2], “Non-toxic”; in the series with J774 [8], “Toxic”. In addition, the MIC in the series with Staphylococcus aureus [3] was 4 µM (≈ 1.05 µg/mL); with Staphylococcus aureus [4], greater than 128 µM; in the series on Staphylococcus aureus [5], 16 µM (≈ 4.21 µg/mL); in the series with Staphylococcus aureus [6], 8 µM (≈ 2.11 µg/mL); with Staphylococcus aureus [7] it was 4 µM (≈ 1.05 µg/mL).
On to `[C-]#[N+]c1ccccc1/C=C/c1cccc(C(F)(F)F)c1`, for which the minimal inhibitory concentration (MIC) in the series with Staphylococcus aureus [9] came to 4 µM (≈ 1.09 µg/mL); in the series on Staphylococcus aureus [3] it was 2 µM (≈ 0.547 µg/mL); in the series on Staphylococcus aureus [10], 2 µM (≈ 0.547 µg/mL); in the series on Staphylococcus aureus [11], 4 µM (≈ 1.09 µg/mL); in the series on Staphylococcus aureus [6], 8 µM (≈ 2.19 µg/mL); with Staphylococcus aureus [7], 4 µM (≈ 1.09 µg/mL). Further, the Activity entry was “Toxic” in the series on J774 [1], “Non-toxic” with J774 [2] and “Non-toxic” with J774 [8].
In the case of `[C-]#[N+]c1ccc(/C=C/c2ccncc2)cc1`, the minimum inhibitory concentration (MIC) amounted to 8 µM (≈ 1.65 µg/mL) in the series on Staphylococcus aureus [9]; 8 µM (≈ 1.65 µg/mL) with Staphylococcus aureus [3]; 2 µM (≈ 0.412 µg/mL) in the series with Staphylococcus aureus [10]; 8 µM (≈ 1.65 µg/mL) in the series on Staphylococcus aureus [11]; 4 µM (≈ 0.825 µg/mL) in the series on Staphylococcus aureus [6]; 8 µM (≈ 1.65 µg/mL) with Staphylococcus aureus [7]. The Activity entry is “Toxic” with J774 [1], “Non-toxic” with J774 [2] and “Non-toxic” in the series on J774 [8].
In the case of `[C-]#[N+]c1ccc(/C=C/c2cccnc2)cc1`, the minimal inhibitory concentration (MIC) in the series with Staphylococcus aureus [9] came out at 16 µM (≈ 3.3 µg/mL); with Staphylococcus aureus [12] it was 32 µM (≈ 6.6 µg/mL); with Staphylococcus aureus [3], 32 µM (≈ 6.6 µg/mL); with Staphylococcus aureus [4] it was 64 µM (≈ 13.2 µg/mL); with Staphylococcus aureus [10] it was 16 µM (≈ 3.3 µg/mL); in the series on Staphylococcus aureus [11] it was 32 µM (≈ 6.6 µg/mL). Further, the minimal inhibitory concentration (MIC) in the series with Staphylococcus aureus [6] was found to be 8 µM (≈ 1.65 µg/mL); in the series with Staphylococcus aureus [7], 16 µM (≈ 3.3 µg/mL). For the same molecule, the Activity entry in the series with J774 [1] is reported as “Toxic”; in the series on J774 [2], “Non-toxic”; in the series with J774 [8] it was “Non-toxic”.
`[C-]#[N+]c1ccccc1/C=C/c1cccc(F)c1`: the MIC in the series with Staphylococcus aureus [9] was determined as 16 µM (≈ 3.57 µg/mL); with Staphylococcus aureus [12], 128 µM (≈ 28.6 µg/mL); with Staphylococcus aureus [3] it was 8 µM (≈ 1.79 µg/mL); in the series on Staphylococcus aureus [4], 128 µM (≈ 28.6 µg/mL); in the series with Staphylococcus aureus [10], 8 µM (≈ 1.79 µg/mL); in the series on Staphylococcus aureus [5], 32 µM (≈ 7.14 µg/mL). Also, the MIC with Staphylococcus aureus [11] was 16 µM (≈ 3.57 µg/mL); in the series with Staphylococcus aureus [6], 128 µM (≈ 28.6 µg/mL); in the series with Staphylococcus aureus [7], 16 µM (≈ 3.57 µg/mL). Moreover, the Activity entry in the series with J774 [1] was “Toxic”; in the series on J774 [2], “Non-toxic”; with J774 [8], “Toxic”.
Consider `[C-]#[N+]c1ccccc1-c1ccc2ccccc2c1`, for which the minimal inhibitory concentration (MIC) amounted to 16 µM (≈ 3.67 µg/mL) in the series on Staphylococcus aureus [9]; 32 µM (≈ 7.34 µg/mL) with Staphylococcus aureus [12]; 4 µM (≈ 0.917 µg/mL) in the series with Staphylococcus aureus [3]; 32 µM (≈ 7.34 µg/mL) in the series on Staphylococcus aureus [4]; 16 µM (≈ 3.67 µg/mL) in the series with Staphylococcus aureus [10]; 64 µM (≈ 14.7 µg/mL) with Staphylococcus aureus [5]. Besides, the MIC stood at 64 µM (≈ 14.7 µg/mL) in the series on Staphylococcus aureus [11], 64 µM (≈ 14.7 µg/mL) in the series on Staphylococcus aureus [6] and 16 µM (≈ 3.67 µg/mL) with Staphylococcus aureus [7]. Further, the results for the Activity result with J774 [1], in the series with J774 [2] and in the series with J774 [8] were “Toxic”, “Non-toxic” and “Non-toxic”, respectively.
On to `[C-]#[N+]c1cccc(/C=C/c2ccccc2)c1`, for which the minimal inhibitory concentration (MIC) in the series on Staphylococcus aureus [9] is 32 µM (≈ 6.57 µg/mL); in the series on Staphylococcus aureus [12], greater than 128 µM; in the series with Staphylococcus aureus [3], 32 µM (≈ 6.57 µg/mL); with Staphylococcus aureus [4] it was 64 µM (≈ 13.1 µg/mL); in the series with Staphylococcus aureus [10], 16 µM (≈ 3.28 µg/mL); with Staphylococcus aureus [5] it was 16 µM (≈ 3.28 µg/mL). The MIC is 32 µM (≈ 6.57 µg/mL) with Staphylococcus aureus [11], 32 µM (≈ 6.57 µg/mL) in the series with Staphylococcus aureus [6] and 16 µM (≈ 3.28 µg/mL) in the series on Staphylococcus aureus [7]. Also, the Activity result in the series on J774 [1] is “Toxic”; in the series on J774 [2] it was “Non-toxic”; with J774 [8], “Non-toxic”.
As to `[C-]#[N+]c1ccccc1/C=C/c1ccccn1`, the minimum inhibitory concentration (MIC) in the series with Staphylococcus aureus [9] is 64 µM (≈ 13.2 µg/mL); in the series on Staphylococcus aureus [12] it was 64 µM (≈ 13.2 µg/mL); in the series with Staphylococcus aureus [3], 64 µM (≈ 13.2 µg/mL); in the series on Staphylococcus aureus [4], 128 µM (≈ 26.4 µg/mL); in the series on Staphylococcus aureus [10], 64 µM (≈ 13.2 µg/mL); in the series on Staphylococcus aureus [5], 16 µM (≈ 3.3 µg/mL). Further, the minimum inhibitory concentration (MIC) was 64 µM (≈ 13.2 µg/mL) in the series with Staphylococcus aureus [11], 32 µM (≈ 6.6 µg/mL) in the series on Staphylococcus aureus [6] and 32 µM (≈ 6.6 µg/mL) with Staphylococcus aureus [7]. Also, the Activity entry is “Toxic” in the series with J774 [1], “Non-toxic” in the series on J774 [2] and “Non-toxic” in the series with J774 [8].
